# High-throughput results as filed in PubChem BioAssay.
# A selection: hits, their analogues and other compounds. The true share with any hit is near 4%.
# TAAR1 antag = human TAAR1 antagonists, primary screen, Fluo-8 calcium fluorescence, CHO RD-HGA16 cells; antagonist; 360,000 tested, 1.5% active; inhibition, % at 3 µM;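 active = inhibition above a per-plate cutoff, the mean inhibition of test compounds on that plate plus 3 SD, cut at about 49% in these data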;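 also: 0% = DMSO plus EC80 beta-PEA response and 100% = DMSO alone without agonist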
# Target sequence (Q96RJ0 whole entry, looked up): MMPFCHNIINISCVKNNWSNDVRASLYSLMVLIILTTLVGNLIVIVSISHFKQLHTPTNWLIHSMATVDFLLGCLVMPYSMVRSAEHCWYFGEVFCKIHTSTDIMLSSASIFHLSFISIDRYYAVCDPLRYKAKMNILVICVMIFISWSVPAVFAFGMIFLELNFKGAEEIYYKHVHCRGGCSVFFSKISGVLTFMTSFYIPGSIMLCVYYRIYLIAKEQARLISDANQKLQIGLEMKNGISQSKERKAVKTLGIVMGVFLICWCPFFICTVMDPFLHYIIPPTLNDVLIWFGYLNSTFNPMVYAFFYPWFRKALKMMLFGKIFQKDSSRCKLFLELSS
#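 Assay system: CHO-derived RD-HGA16 cells stably expressing human TAAR1 plus Gα16. Timing: 140 s kinetic read after compound, 140 s after agonist. Technique: kinetic Fluo-8 calcium fluorescence measurement. Measure: % inhibition of agonist calcium response.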
# DAGLB inhibitor = DAGLB lipase inhibitors, primary screen, biochemical, fluorescence, HTS; Diacylglycerol lipase-beta (Homo sapiens), Q8NCG7; HEK293T DAGLB membrane lysate, EnzChek fluorogenic substrate; inhibition, % at 5.17 µM; 340,000 tested, 0.059% active; in the data active = inhibition above about 34%;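 also: 0% = enzyme with vehicle and 100% = wells lacking enzyme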
# TAAR1 agonist = human TAAR1 agonists, primary screen, Fluo-8 calcium fluorescence, CHO RD-HGA16 cells. activation, % at 3 µM. vehicle wells 0%, saturating PEA agonist 100%. Trace amine-associated receptor 1 (Homo sapiens), Q96RJ0. 360,000 tested, 0.99% active. AID 624467, 2012;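 active = activation above the mean activation of all test compounds in the run plus 3 SD, cut at about 38% in these data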
#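 Assay system – CHO-derived RD-HGA16 cells with stable Gα16 and human TAAR1 · Compound dosing – one-point dosing at 3 µM (nominal) · Incubation – 17-24 h seeding, 75 min 37 °C dye, 30 min RT · Measured by – kinetic Fluo-8 calcium fluorescence · Control set – DMSO vehicle as 0%, PEA at EC100 as 100% · Repeats – single well for each compound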
# MPTP inh = mitochondrial permeability transition pore inhibitors, primary screen, biochemical, isolated mouse mitochondria, absorbance. Ca2+ swelling absorbance, 30 min. inhibition, % at 10 µM. 360,000 tested, 1.4% active;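 active = inhibition of 50% or more, scaled per plate between neutral and stimulator controls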;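 also: 0% = DMSO wells given calcium and 100% = 1 mM EGTA wells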
# GPR7 antag = GPR7 receptor antagonists, primary screen, cell-based, fluorescence, single concentration. Neuropeptides B/W receptor type 1 (Homo sapiens), P48145. GPR7-expressing cells, fluorescence antagonist assay. inhibition, % at 4.4 µM. 290,000 tested, 1.1% active; in the data active = inhibition above about 16%, passing the limit was not always enough;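 also: cells stimulated with the agonist NPW; 0% = agonist with vehicle and 100% = vehicle without agonist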
# * = called active by the depositor; . = no result given.
SMILES,TAAR1 antag,DAGLB inhibitor,TAAR1 agonist,MPTP inh,GPR7 antag
COc1ccc(Cc2nnc(NC(=O)CSc3ccccc3)s2)cc1OC,1,0,50*,3,1
CC(NS(=O)(=O)c1ccc(OCC(=O)Nc2cccc([N+](=O)[O-])c2)cc1)c1ccccc1 (centres undefined),60*,4,15,20,2
S=c1sc2c(Cl)ncnc2n1-c1ccccc1,54*,-5,0,-1,75*
COc1ccccc1OCC(O)Cn1c(=N)n(CCN2CCCCC2)c2ccccc21 (centres undefined),13,-1,5,0,25*
CCc1noc(C)c1C(=O)OCC(=O)Nc1nc(-c2ccc(F)c(F)c2)cs1,69*,-4,13,14,.
c1csc(-c2nc3nc4ccccc4nc3n2Cc2ccc3c(c2)OCO3)c1,42,-3,13,0,-3
C/C(=C\c1ccc(N)cc1)c1nc2ccccc2[nH]1,7,-2,-1,0,-2
Cc1c(CN2CCC(CO)(CCOc3ccccc3)CC2)[nH]c2c(Cl)cccc12,26,-5,41*,4,23
COc1ccc(-c2noc(CCC(=O)N3CCN(c4cccc(OC)c4)CC3)n2)cc1,53*,0,11,1,.
Cc1ccccc1CN1[C@@H](CC(C)C)COc2cc(Br)ccc2S1(=O)=O,-34,.,0,.,.
COCCCn1c(SCCc2ccccc2)nc2cc(OC)c(OC)cc2c1=N,56*,-4,11,-4,-21
COc1ccccc1N1CCN(C(=O)CCC(=O)N2CCN(c3ccccc3OC)CC2)CC1,-8,2,4,0,2
COc1ccc(C(C)(O)c2nc(-c3cccs3)cs2)cc1 (centres undefined),-4,.,0,1,.
CCCC(=O)N1CCC1(C)C(=O)Nc1scc(C)c1C#N (centres undefined),.,.,.,0,.
O=C(c1cnc(N2CCN(c3ccccn3)CC2)c2ccccc12)N1CCN(c2cccc(Cl)c2)CC1,60*,3,11,6,-19
O=C1NC[C@H](CCCCN2C[C@H](Cc3ccc(O)cc3)N(CCc3ccc(O)cc3)C(=O)C2=O)N(Cc2ccccc2)C1=O,-13,.,43*,0,.
COc1ccc2c(c1)CC/C(=C\c1ccc(OC)c(Cn3nc(C)cc3C)c1)C2=O,23,-11,44*,4,7
COC(=O)c1ccc2nc(-c3ccc(C)cc3)c(CC3CCCCC3)n2c1,8,.,4,-2,.
OC(CNCCc1ccc(Cl)cc1)COc1ccc2ccccc2c1 (centres undefined),13,-4,42*,14,12
O=C(CSc1nc2ccccc2n1CC(=O)NCc1ccccc1)NCc1ccco1,21,0,4,-1,-6
COc1ccc(CNn2c(-c3cccs3)nc3ccccc3c2=O)cc1OC,51*,-6,13,0,-10
Cc1ccc(-c2nnc(Nc3ccc(O)cc3)c3ccccc23)cc1S(=O)(=O)NCCO,-29,0,0,2,-4
Cc1ccc(N(C)S(=O)(=O)c2c[nH]c3ccc([N+](=O)[O-])cc23)cc1,51*,-6,3,17,-5
NS(=O)(=O)c1ccc(NC(=S)NCc2ccc(F)cc2)cc1,13,-1,0,-2,10
Nc1cccc(-c2cn(-c3cc4cc(C#CC5(O)CCCCC5)ccc4oc3=O)nn2)c1,58*,4,30,-2,.
CC[C@@]1(C(=O)OC)N[C@H](CN(C)C(=O)c2ccccc2)[C@@H]2C(=O)N(Cc3ccccc3)C(=O)[C@@H]21,-12,-1,2,3,.
COC(=O)C[C@@H]1CC[C@H](NS(=O)(=O)c2cccc(F)c2)[C@@H](CO)O1,-16,.,4,1,.
CCc1ccc(OCC(=O)NNC(=S)NC(=O)C2CC2)c(Br)c1,9,1,40*,0,-5
O=C(Nc1cc(S(=O)(=O)N2CCOCC2)ccc1N1CCCC1)C1COc2ccccc2O1 (centres undefined),-21,0,2,0,22
COc1ccc(-n2ncc3c(N4CCN(c5cc(C)ccc5C)CC4)ncnc32)cc1,103*,-1,-3,4,-5
